Assay results as given in ChEMBL document CHEMBL3098095, “Synthesis and biological properties of thiazole-analogues of pyochelin, a siderophore of Pseudomonas aeruginosa” (Bioorg Med Chem Lett, 2014).
pKi: −log10 of the molar value. Active and inactive are the calls of the source. The rule behind the calls is not given here.

Assays:
[1] = test system: Pseudomonas aeruginosa; test: Induction of iron uptake in Pseudomonas aeruginosa PAD07 at 100 nM; type: functional, organism-based
How it was run: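 PAD07 P. aeruginosa cells lacking endogenous siderophores, OD600 1, incubated at 37 °C with 100 nM of the 55Fe(III)-loaded compound. Aliquots taken at several times were centrifuged, and cell-pellet 55Fe was measured as iron transported. Repeated with the protonophore CCCP at 0 °C to check TonB-dependent uptake versus passive diffusion.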

[2] = biological target: T1, Fe(3+)-pyochelin receptor (Pseudomonas aeruginosa (strain ATCC 15692 / PAO1 / 1C / PRS 101 / LMG12228), UniProt P42512); test: Displacement of Pch-55Fe(III) from Pseudomonas aeruginosa PAD07 FptA after 1 hr in presence of CCCP; conditions: for pKi: read-out: Ki
T1 sequence (P42512 whole entry): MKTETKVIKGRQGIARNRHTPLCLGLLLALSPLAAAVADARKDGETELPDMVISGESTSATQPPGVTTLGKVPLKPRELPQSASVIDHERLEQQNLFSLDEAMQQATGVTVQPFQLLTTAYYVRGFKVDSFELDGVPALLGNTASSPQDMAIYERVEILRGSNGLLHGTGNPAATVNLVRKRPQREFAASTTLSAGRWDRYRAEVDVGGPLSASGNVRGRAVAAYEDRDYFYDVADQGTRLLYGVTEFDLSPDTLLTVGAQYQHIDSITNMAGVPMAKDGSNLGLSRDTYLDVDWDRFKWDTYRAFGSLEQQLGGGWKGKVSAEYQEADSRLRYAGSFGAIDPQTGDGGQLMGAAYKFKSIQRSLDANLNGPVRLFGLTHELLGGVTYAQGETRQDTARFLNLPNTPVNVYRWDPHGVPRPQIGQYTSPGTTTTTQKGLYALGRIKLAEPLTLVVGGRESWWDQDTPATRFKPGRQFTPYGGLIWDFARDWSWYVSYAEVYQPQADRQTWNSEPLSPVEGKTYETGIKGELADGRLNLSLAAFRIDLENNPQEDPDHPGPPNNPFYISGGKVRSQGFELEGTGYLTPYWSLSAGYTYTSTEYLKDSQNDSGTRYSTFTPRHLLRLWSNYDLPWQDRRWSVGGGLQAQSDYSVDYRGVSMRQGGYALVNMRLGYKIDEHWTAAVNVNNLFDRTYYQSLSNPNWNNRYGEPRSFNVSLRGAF
How it was run: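 PAD07 P. aeruginosa (mutant lacking pyochelin and pyoverdine), OD600 0.3, held 1 h at 0 °C in 50 mM Tris–HCl pH 8.0 with 200 µM CCCP to block uptake. Tracer 1 nM Pch-55Fe(III) competed by the Fe(III)-loaded compounds over […] range. Inhibition constant (Ki) derived from the competition.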

SMILES	Activity [1]	pKi [2]	Ki [2]
CN1C(c2csc(-c3ccc(O)cc3O)n2)SC[C@H]1C(=O)O (mixture of isomers)	Active	8.19	–
COc1cc(O)ccc1-c1nc(C2SC[C@@H](C(=O)O)N2C)cs1 (mixture of isomers)	inactive	–	Not Active
CN1C(c2csc(-c3cc(N)ccc3O)n2)SC[C@H]1C(=O)O (mixture of isomers)	inactive	–	Not Active
COc1ccc(N)cc1-c1nc(C2SC[C@@H](C(=O)O)N2C)cs1 (mixture of isomers)	inactive	6.34	–
CN1[C@@H](c2csc(-c3ccccc3O)n2)SC[C@H]1C(=O)O	Active	8.01	–
CN1C(c2csc(-c3ccc(N)cc3O)n2)SC[C@H]1C(=O)O (mixture of isomers)	Active	7.95	–
COc1ccccc1-c1nc(C2SC[C@@H](C(=O)O)N2C)cs1 (mixture of isomers)	inactive	–	Not Active
COc1ccc(F)cc1-c1nc(C2SC[C@@H](C(=O)O)N2C)cs1 (mixture of isomers)	inactive	5.84	–
CN1[C@@H]([C@H]2CSC(c3ccccc3O)=N2)SC[C@H]1C(=O)O	Active	8.66	–
